Data set [1] has as its system Human immunodeficiency virus 1. Nature of the data set: Antiretroviral activity against HIV-1 infected in HEK293T cells assessed as inhibition of viral replication by single-cycle assay. The data set is classed as functional, organism-based. The following applies: Human immunodeficiency virus 1, HEK-293T. An outline of the steps: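 In vitro single-cycle, non-replicative phenotypic anti-HIV-1 assay; IC50 values derived from it.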

Data set [2] can be described thus: Cytotoxicity against HEK293T cells by MTT assay. Type of data set: cell-based, HEK-293T. Conditions: human. An outline of the steps: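 HEK293T cells read out with a tetrazolium-based colorimetric assay to give toxicity values.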
Data set [3] is described as follows: Stability in ethanol solution containing sulfuric acid assessed as compound degradation at 0.10 mmol measured within 2 hrs by HPLC method. The data set is classed as physicochemical.

Regarding `CSC(c1ccccc1)c1c[nH]c2ccc(Cl)cc12` (racemic), the IC50 in data set [1] was 9.95 µM. Moreover, it took 52.7 µM to reach half-maximal cytotoxicity in data set [2] (CC50).

With `CCOC(=O)c1[nH]c2ccc(Cl)cc2c1C(OC)c1cccc(Cl)c1` (racemic), the IC50 in data set [1] amounted to 0.033 µM. In addition, the midpoint of cytotoxicity in data set [2], the CC50, lay at 26.8 µM.

In the case of `CCOC(=O)c1[nH]c2ccc(Cl)cc2c1N(CC)c1ccccc1`, the half-inhibitory concentration (IC50) in data set [1] is 1.2 µM. The same compound yielded a CC50 in data set [2] of 22.8 µM.

`CCOC(=O)c1[nH]c2ccc(Cl)cc2c1C(SC)c1cccc(Cl)c1` (racemic): the IC50 in data set [1] was determined as 0.042 µM. Besides, the midpoint of cytotoxicity in data set [2], the CC50, lay at 28.6 µM.

As for `CCOC(=O)c1[nH]c2ccc(Cl)cc2c1C(SC)c1ccccc1` (racemic), the IC50 in data set [1] was found to be 0.039 µM. In data set [2], this compound yielded a CC50 of 26.1 µM.

As to `CCOC(=O)c1[nH]c2ccc(Cl)cc2c1C(SC)c1cc(C)cc(C)c1` (racemic), the half-inhibitory concentration (IC50) in data set [1] was 0.06 µM. The 50% cytotoxic concentration (CC50) in data set [2] was determined as 32 µM.

`CCOC(=O)c1[nH]c2ccc(Cl)cc2c1C(OC)c1cccc(Br)c1` (racemic): in data set [1], the half-inhibitory concentration (IC50) turned out to be 0.02 µM. For the same compound, the 50% cytotoxic concentration (CC50) in data set [2] came out at 26.4 µM.

As for `CCOC(=O)c1[nH]c2ccc(Cl)cc2c1C(OC)c1cccc(C)c1` (racemic), the concentration for half-maximal inhibition (IC50) in data set [1] was determined as 0.02 µM. This compound had a CC50 in data set [2] of 27.4 µM. For the same compound, the Stability entry in data set [3] is “Unstable”.

In the case of `CCOC(=O)c1[nH]c2ccc(Cl)cc2c1C(SC)c1cccc(C)c1` (racemic), the IC50 in data set [1] turned out to be 0.038 µM. Also, the cytotoxic concentration (CC50) in data set [2] turned out to be 29.6 µM. The Stability result in data set [3] is recorded as “Stable”.

Broadly, the IC50 is the concentration that gives 50% inhibition. Broadly, the CC50 is the concentration giving 50% cytotoxicity. A higher CC50 goes with better tolerance by the cells.
